The results in this text go back to ChEMBL document CHEMBL5036326, “Development of Covalent, Clickable Probes for Adenosine A1 and A3 Receptors” (J Med Chem, 2021).

The structures appear in SMILES notation. Calls of active or inactive are those of the source. No cut-off for these calls is given here.

For series [1], the target named is T1, Adenosine receptor A1 (Homo sapiens, UniProt P30542).
T1 sequence (P30542 whole entry): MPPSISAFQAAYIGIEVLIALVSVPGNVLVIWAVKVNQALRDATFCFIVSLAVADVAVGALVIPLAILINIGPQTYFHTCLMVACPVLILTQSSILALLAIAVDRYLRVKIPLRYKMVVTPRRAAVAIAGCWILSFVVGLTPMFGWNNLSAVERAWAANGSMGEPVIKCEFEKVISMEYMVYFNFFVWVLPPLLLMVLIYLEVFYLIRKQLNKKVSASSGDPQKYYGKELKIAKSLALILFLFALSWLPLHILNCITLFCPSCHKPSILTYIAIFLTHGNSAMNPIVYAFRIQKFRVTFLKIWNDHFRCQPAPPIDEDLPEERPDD
Description: Displacement of [3H] DPCPX from human A1 adenosine receptor expressed in Flp-In-CHO cell membrane incubated for 4 hrs by microbeta scintillation counting method. It counts as cell membranes.

Series [2] addresses T2, Adenosine receptor A3 (Homo sapiens) (UniProt P0DMS8).
T2 sequence (whole entry): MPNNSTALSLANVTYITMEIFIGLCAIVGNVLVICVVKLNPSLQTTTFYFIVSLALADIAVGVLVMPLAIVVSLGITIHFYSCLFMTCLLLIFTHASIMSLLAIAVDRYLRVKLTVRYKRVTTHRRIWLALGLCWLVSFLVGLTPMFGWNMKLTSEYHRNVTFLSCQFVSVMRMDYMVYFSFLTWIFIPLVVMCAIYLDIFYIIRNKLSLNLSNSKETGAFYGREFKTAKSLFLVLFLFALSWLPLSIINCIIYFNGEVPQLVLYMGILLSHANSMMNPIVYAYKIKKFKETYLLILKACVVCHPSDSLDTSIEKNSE
Description: Inhibition of CA200645 binding to NanoLuc-fused human Adenosine A3 receptor expressed in HEK293-A cells using furimazine as substrate preincubated for 3 hrs followed by ligand washout and further incubated for 60 mins with CA200645 by NanoBRET assay. In kind it is cell-based. The procedure, abridged: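 HEK293A cells transiently transfected (PEI) with N-terminal Nluc-A3R cDNA, assayed 48 h post-transfection. Cells incubated with competing ligands for 3 h in binding buffer, then washed 6 × 20 min. 5 nM CA200645 added for 60 min at room temperature, then 10 μM furimazine (final). BRET read as 610/460 nm emission ratio at 25 °C. Nonspecific binding defined with 1 μM MRS1220.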

The target of series [3] is T3, Adenosine receptor A1 (Homo sapiens) (UniProt P30542).
T3 sequence (whole entry): T1 sequence (P30542 whole entry)
Particulars: Flp-In-CHO, Membrane, filed as antagonist, time 40.0 min.

Series [4] addresses T1, Adenosine receptor A1. The series can be described thus: Antagonist activity at human adenosine A1 receptor expressed in Flp-In-CHO cell membrane assessed as inhibition of forskolin-stimulated cAMP accumulation preincubated for 5 min followed by forskolin stimulation and further incubated for 30 mins in presence of NECA by alphascreen LANCE assay.
Series [5] has as its target T1, Adenosine receptor A1. Description: Displacement of [3H] DPCPX from human adenosine A1 receptor expressed in Flp-In-CHO cell membrane incubated for 3 hrs followed by compound washout and further incubated for 4 hrs with radioligand by microbeta scintillation counting method. It counts as cell membranes.
Series [6] concerns the target T1, Adenosine receptor A1. Description: Antagonist activity at human adenosine A1 receptor expressed in Flp-In-CHO cell membrane assessed as inhibition of NECA-induced cAMP accumulation in presence of forskolin measured after 40 mins by alpha screen LANCE assay. In kind it is functional, cell membranes.
Series [7] deals with T4, Adenosine receptor A2b (Homo sapiens, UniProt P29275).
T4 sequence (P29275 whole entry): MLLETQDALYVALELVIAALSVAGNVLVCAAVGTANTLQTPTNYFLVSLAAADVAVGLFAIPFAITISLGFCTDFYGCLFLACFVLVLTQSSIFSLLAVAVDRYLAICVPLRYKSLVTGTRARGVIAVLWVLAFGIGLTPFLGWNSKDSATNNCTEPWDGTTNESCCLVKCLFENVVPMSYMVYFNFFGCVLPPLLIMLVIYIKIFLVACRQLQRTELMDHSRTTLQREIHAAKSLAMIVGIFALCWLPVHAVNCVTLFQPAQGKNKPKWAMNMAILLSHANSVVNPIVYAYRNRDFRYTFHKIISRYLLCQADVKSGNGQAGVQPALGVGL
Description: (§1) Antagonist activity at human adenosine A2B receptor expressed in Flp-In-CHO cell membrane assessed as inhibition of NECA-induced cAMP accumulation in presence of forskolin measured after 40 mins by alpha screen LANCE assay. It counts as functional. In short, it runs like this:
(§2)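 A2BR-FlpInCHO cells seeded at 30000 cells/well and incubated overnight at 37 °C. Antagonists tested against a submaximal (EC80) NECA concentration; NECA curves run alongside. cAMP response normalized to buffer (0%) and 3 μM forskolin (100%). Affinity derived by fitting NECA–antagonist interaction data to a competitive model. Duplicates, ≥3 experiments.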

The target of series [8] is T5, Adenosine receptor A2a (Homo sapiens, UniProt P29274). Description: Antagonist activity at human adenosine A2A receptor expressed in Flp-In-CHO cell membrane assessed as inhibition of NECA-induced cAMP accumulation in presence of forskolin measured after 40 mins by alpha screen LANCE assay. It counts as functional, cell membranes.
For series [9], the target named is T6, Adenosine receptor A3 (Homo sapiens, UniProt P0DMS8).
T6 sequence (P0DMS8 whole entry): T2 sequence (whole entry)
Description: Antagonist activity at human adenosine A3 receptor expressed in Flp-In-CHO cell membrane assessed as inhibition of NECA-induced cAMP accumulation in presence of forskolin measured after 40 mins by alpha screen LANCE assay. In kind it is functional, cell membranes.

Series [10] deals with T3, Adenosine receptor A1 (Homo sapiens). Particulars: Flp-In-CHO, Membrane, filed as antagonist, time 40.0 min. The source holds these as a separate data set.
In series [11] the target is T2, Adenosine receptor A3 (Homo sapiens). Particulars: Flp-In-CHO, Membrane, filed as antagonist, time 40.0 min.
The target in series [12] is T3, Adenosine receptor A1 (Homo sapiens). The series can be described thus: Displacement of [3H] DPCPX from human A1 adenosine receptor expressed in Flp-In-CHO cell membrane at 1 uM incubated for 4 hrs by microbeta scintillation counting method. In kind it is cell membranes. Particulars: filed as antagonist. In short, it runs like this:
(§3)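 Membranes (15 μg) from hA1R-FlpInCHO cells incubated with competing ligand and about 1 nM [3H]DPCPX for 4 h at 25 °C. Binding buffer: HEPES, glucose, salts, 1 unit/mL ADA, pH 7.4. Filtration, ice-cold 0.9% NaCl washes, then β-counting. Nonspecific binding defined with 1 μM SLV320. Specific binding normalized to binding without competitor.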

The target is the same in series [13]. The series can be described thus: Displacement of [3H] DPCPX from human A1 adenosine receptor expressed in Flp-In-CHO cell membrane at 10 uM incubated for 4 hrs by microbeta scintillation counting method. In kind it is cell membranes. The procedure, abridged:
as §3

A short description of series [14]: Solubility of the compound at 10 uM. It counts as physicochemical.
Series [15] concerns the target T7, Adenosine receptor A2b (Homo sapiens) (UniProt P29275).
T7 sequence (whole entry): T4 sequence (P29275 whole entry)
The series is described as §1. It counts as functional. Particulars: filed as antagonist. In short, it runs like this: as §2

Series [16] concerns the target T5, Adenosine receptor A2a. Particulars: Flp-In-CHO, Membrane, filed as antagonist, time 40.0 min.

T5 sequence (P29274 whole entry): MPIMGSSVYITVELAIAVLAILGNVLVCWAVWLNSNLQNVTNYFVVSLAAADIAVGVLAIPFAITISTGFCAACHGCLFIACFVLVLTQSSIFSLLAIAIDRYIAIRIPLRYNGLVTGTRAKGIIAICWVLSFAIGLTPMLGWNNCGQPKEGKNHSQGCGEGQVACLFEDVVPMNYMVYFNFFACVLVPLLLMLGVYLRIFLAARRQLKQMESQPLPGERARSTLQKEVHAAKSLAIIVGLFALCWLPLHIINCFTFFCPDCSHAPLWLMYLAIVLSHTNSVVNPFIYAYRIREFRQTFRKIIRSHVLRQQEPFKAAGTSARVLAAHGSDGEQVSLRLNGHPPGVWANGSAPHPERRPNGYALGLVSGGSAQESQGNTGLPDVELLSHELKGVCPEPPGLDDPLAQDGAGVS

With `CCCCn1c(=O)c2nc(C34CCC(C(=O)NCCCN=[N+]=[N-])(CC3)CC4)[nH]c2n(CCCNC(=O)c2ccc(S(=O)(=O)O)cc2)c1=O`, the Ki in series [1] is 605 nM; in series [4], 87.5 nM. Also, the inhibition entry in [2] was “inactive”. For the same compound, the negative logarithm of the Kb (pKb) in series [3] was 7.06.

In the case of `CCCCn1c(=O)c2nc(C34CCC(C(=O)NCCCCCCCCN=[N+]=[N-])(CC3)CC4)[nH]c2n(CCCNC(=O)c2ccc(S(=O)(=O)F)cc2)c1=O`, the Ki came out at 3.7 nM in series [1]; 16.1 nM in series [5]; 10.2 nM in series [6]; 6.7 nM in series [7]; 2.4 nM in [4].

Regarding `CCCCn1c(=O)c2nc(C34CCC(C(=O)NCCOCCOCCOCCN=[N+]=[N-])(CC3)CC4)[nH]c2n(CCCNC(=O)c2ccc(S(=O)(=O)F)cc2)c1=O`, the inhibition constant Ki in series [8] worked out at 36.3 nM; in [7], 95.5 nM; in series [9] it was 8.3 nM.

For `CCCCn1c(=O)c2nc(C34CCC(C(=O)NCCCCN=[N+]=[N-])(CC3)CC4)[nH]c2n(CCCNC(=O)c2ccc(S(=O)(=O)F)cc2)c1=O`, the inhibition constant Ki was determined as 166 nM in series [8], 26.3 nM in series [7] and 4.9 nM in [9].

As for `C#CCNC(=O)C12CCC(c3nc4c(=O)n(CCCC)c(=O)n(CCCNC(=O)c5ccc(S(=O)(=O)F)cc5)c4[nH]3)(CC1)CC2`, the inhibition constant Ki in series [1] turned out to be 26.1 nM; in series [5], 38.8 nM; in [6], 30.9 nM; in series [9] it was 46.8 nM; in [4], 585 nM. Besides, the inhibition entry in [2] (filed as antagonist) was “Active”. Further, the pKb in series [3] was found to be 6.23; in [10], 7.51; in series [11] it was 7.33.

Regarding `CCCCn1c(=O)c2nc(C3CCCCC3)[nH]c2n(CCCNC(=O)c2ccc(S(=O)(=O)F)cc2)c1=O`, the inhibition constant Ki in series [1] is 12.1 nM; in [4], 26 nM. Also, the result in [12] was Active. For the same compound, the outcome in series [13] was inactive. Moreover, the solubility entry in series [14] is recorded as “Insoluble”. The negative logarithm of the Kb (pKb) in [3] was 7.59.

`CCCn1c(=O)c2nc(C34CCC(C(=O)NCCCN=[N+]=[N-])(CC3)CC4)[nH]c2n(CCCNC(=O)c2ccc(S(=O)(=O)F)cc2)c1=O`: the Ki in [1] stood at 3.5 nM; in series [5], 7.8 nM; in series [6] it was 2.8 nM; in [8] it was 26.3 nM; in series [7], 17.8 nM; in series [9], 11 nM. The inhibition constant (Ki) in series [4] was found to be 0.6 nM. Besides, the negative-log Kb (pKb) in series [15] is 7.75; in [3], 9.19; in series [10], 8.56; in series [16], 7.58; in series [11] it was 7.96.

For the compound `CCCCn1c(=O)c2nc(C34CCC(C(=O)NCCCN=[N+]=[N-])(CC3)CC4)[nH]c2n(CCCNC(=O)c2ccc(S(=O)(=O)F)cc2)c1=O`, in series [2] (filed as antagonist), the inhibition result is “Active”. Moreover, the figures for the Ki in [8], in [7] and in series [9] were 38 nM, 79.4 nM and 4.2 nM, respectively.

With `C#CCCCCNC(=O)C12CCC(c3nc4c(=O)n(CCCC)c(=O)n(CCCNC(=O)c5ccc(S(=O)(=O)F)cc5)c4[nH]3)(CC1)CC2`, the Ki in series [1] is 1.6 nM; in series [5], 9.3 nM; in [6], 3.9 nM; in [7] it was 35.4 nM; in series [9], 43.7 nM; in [4], 0.6 nM. In series [2] (filed as antagonist), the inhibition entry is “Active”.

`O[C@H]1CC[C@H](Nc2nc(-c3ccccc3)nc3[nH]ccc23)CC1`: the inhibition constant (Ki) amounted to 0.6 nM in [1], 0.4 nM in series [6] and 0.5 nM in series [4]. For the same compound, the pKb came to 9.27 in [3] and 9.44 in series [10].

`CCCCn1c(=O)c2nc(C34CCC(C(=O)OC)(CC3)CC4)[nH]c2n(CCCNC(=O)c2ccc(S(=O)(=O)F)cc2)c1=O`: the results for the Ki in series [1], in [5] and in series [4] were 17.3 nM, 89.3 nM and 17.1 nM, respectively. Besides, the inhibition entry in series [2] (filed as antagonist) is “Active”. The pKb in series [3] amounted to 7.77.

Turning to `CCCCn1c(=O)c2nc(C34CCC(C(=O)NCCOCCOCCN=[N+]=[N-])(CC3)CC4)[nH]c2n(CCCNC(=O)c2ccc(S(=O)(=O)F)cc2)c1=O`, the Ki is 6.1 nM in [1]; 10 nM in series [5]; 3.5 nM in series [6]; 31.6 nM in series [8]; 22.9 nM in series [7]; 39.8 nM in series [9]. In addition, in series [4], the Ki was 1.4 nM. Also, the pKb is 7.64 in [15]; 8.86 in [3]; 8.45 in series [10]; 7.5 in series [16]; 7.4 in series [11].

For the compound `CCCCn1c(=O)c2nc(C34CCC(C(=O)OC)(CC3)CC4)[nH]c2n(CCCNC(=O)c2ccc(S(=O)(=O)O)cc2)c1=O`, the Ki is 179 nM in [1] and 92 nM in [4]. For the same compound, in [2], the inhibition result is “inactive”. This compound yielded a negative logarithm of the Kb (pKb) in [3] of 7.04.

For the compound `CCCn1c(=O)[nH]c2nc(-c3ccc(S(=O)(=O)N4CCN(c5ccc(Cl)cc5)CC4)cc3)[nH]c2c1=O`, the pKb in series [15] came out at 8.87. The inhibition constant (Ki) in [7] stood at 1.3 nM.
